Measured values taken from ChEMBL document CHEMBL3860044, “The Rational Design, Synthesis, and Antimicrobial Properties of Thiophene Derivatives That Inhibit Bacterial Histidine Kinases” (J Med Chem, 2016).
≈ marks a conversion by molar mass, not a printed value. Calls of active or inactive are those of the source. The calls are words filed in the database; no cut-off is given here.

Experiments:
[1] = tested on: Bacillus subtilis; test: Inhibition of Bacillus subtilis cytoplasmic Walk CA domain (272 to 612 residues) autophosphorylation at 1 mM preincubated for 5 mins followed by [gamma-32P] ATP addition measured after 3 mins by SDS-PAGE based phosphor imaging method
Procedure, shortened: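 Screen used cytoplasmic WalK fragments. 2 µM kinase in Epps buffer pH 8.5 with 20 mM MgCl2, 0.1 mM EDTA and 5% glycerol. Compound at 1 mM final in 10% DMSO, added 5 min before ATP (1 mM final including [γ-32P]ATP). Stopped with SDS loading buffer, run on SDS-PAGE, read by phosphorimaging.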

[2] = Inhibition of Bacillus subtilis JH642 Hexa-his-tagged PhoR cytoplasmic domain (186 to 589 residues) autophosphorylation expressed in Escherichia coli BL21(DE3) preincubated for 5 mins followed by [gamma-32P] ATP addition measured after 8 to 60 mins by SDS-PAGE based phosphor imaging method; parameters: species or system Bacillus subtilis subsp. subtilis str. JH642
Procedure, shortened: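 His6-PhoR purified by Ni-NTA after IPTG induction (1 mM, 16 °C). For IC50: 0.5 µM kinase in Epps pH 8.5, MgCl2, EDTA, glycerol buffer; compound 0–800 µM (two-fold steps), DMSO held constant, 5 min before ATP at 2.5 µM final, cold:hot ratio 1:1. Stopped with SDS loading buffer after 60 min; SDS-PAGE, phosphorimaging, densitometry.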

[3] = Inhibition of Enterococcus faecalis Hexa-his-tagged IreK autophosphorylation expressed in Escherichia coli BL21(DE3) preincubated for 5 mins followed by [gamma-32P] ATP addition measured after 15 mins by SDS-PAGE based phosphor imaging method
Procedure, shortened: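 His6-IreK expressed in E. coli BL21(DE3) with IPTG at 16 °C and purified by Ni-NTA. Autophosphorylation run as for the histidine kinases: 0.5 µM kinase, 2.5 µM ATP with [γ-32P]ATP, compound 0–800 µM added before ATP.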

[4] = Inhibition of Escherichia coli DNA gyrase supercoiling activity using relaxed pUC19 DNA as substrate after 30 mins by agarose gel electrophoresis
Procedure, shortened: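 E. coli gyrase (1 U) with 75 ng relaxed pUC19 in kit buffer with 2% DMSO. Compound at 6.25–800 µM final, ciprofloxacin as control. Incubated 30 min at 37 °C, stopped with loading dye, supercoiling read by agarose gel electrophoresis.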

[5] = tested on: Staphylococcus aureus; test: Antimicrobial activity against methicillin-resistant Staphylococcus aureus USA300 TCH1516 at 20 ug after 20 hrs by disk diffusion assay; type: functional; conditions: USA300_TCH1516
[6] = tested on: Bacillus anthracis; test: Antimicrobial activity against Bacillus anthracis 34F2 after 20 hrs by two fold serial broth dilution method; type: functional; conditions: 34F2, 20 h
Procedure, shortened: (§1)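 Two-fold serial broth dilution per CLSI in LB, BHI or THB broth, (3–7) × 10⁵ cfu/mL per well, compound 0.5 to 128 µg/mL, 20 h at 37 °C. MIC is the lowest concentration with no growth. For MBC (>99.99% kill), 10 µL from wells without growth are spotted on agar and read the next day as spots with fewer than 5 colonies.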

[7] = Antimicrobial activity against Streptococcus pyogenes M1 GAS 5448 after 20 hrs by two fold serial broth dilution method; type: functional; conditions: Streptococcus pyogenes, 5448, 20 h
Procedure, shortened: (§2)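 2-fold serial broth dilution per CLSI in LB, BHI or THB; inoculum (3–7) × 10⁵ cfu/mL; compound 0.5 to 128 µg/mL; 20 h at 37 °C. MIC taken as lowest concentration with no visible growth. For MBC (>99.99% kill), 10 µL from wells without growth spotted on agar; read next day as spots with fewer than 5 colonies.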

[8] = tested on: Listeria monocytogenes; test: Antimicrobial activity against Listeria monocytogenes 10403S after 20 hrs by two fold serial broth dilution method; type: functional; procedure, shortened: as §2
[9] = tested on: Escherichia coli; test: Antimicrobial activity against Escherichia coli MG1655 after 20 hrs by two fold serial broth dilution method; type: functional; conditions: K-12 substr. MG1655, 20 h; procedure, shortened: as §1
[10] = tested on: Bacillus anthracis; test: Bactericidal activity against Bacillus anthracis 34F2 after 20 hrs by two fold serial broth dilution method; type: functional; procedure, shortened: as §1
[11] = tested on: Escherichia coli; test: Bactericidal activity against Escherichia coli MG1655 after 20 hrs by two fold serial broth dilution method; type: functional, K-12 substr. MG1655; procedure, shortened: as §1
[12] = tested on: Bacillus subtilis subsp. subtilis str. JH642; test: Bactericidal activity against Bacillus subtilis JH642 assessed as bacterial cell lysis at 50 ug/ml upto 9 hrs; type: functional
Procedure, shortened: (§3)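 B. subtilis JH642 grown overnight in LB, diluted into 20 mL LB at OD600 0.05, grown at 37 °C. Compound added at OD600 0.5–0.6. OD600 followed before and after addition over several hours. Vancomycin served as bactericidal control and chloramphenicol as bacteriostatic control.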

[13] = tested on: Bacillus subtilis subsp. subtilis str. JH642; test: Bactericidal activity against Bacillus subtilis JH642 assessed as clearing of bacterial culture at 50 ug/ml upto 9 hrs; type: functional; procedure, shortened: as §3
[14] = tested on: Escherichia coli; test: (§4) Inhibition of histidine kinase in cephalosporin-resistant Escherichia coli isolate ARS 108 harboring extended spectrum beta lactamase assessed as adjuvant activity for restoration of amoxicillin induced antibacterial activity by measuring amoxicillin MIC at 50 ug/ml by broth microdilution method (reference value: >16 ug/ml)
Procedure, shortened: (§5)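 Clinical resistant isolates and quality control strains (S. aureus ATCC 29213, E. coli ATCC 25922) are tested by EUCAST broth microdilution with a 10⁶ bacteria/mL inoculum, in triplicate, with or without a fixed adjuvant concentration. For MBC, the MIC dilution and at least two more concentrated dilutions are plated and CFU/mL counted.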

[15] = tested on: Escherichia coli; test: as §4, with “cefotaxime” for “amoxicillin”; procedure, shortened: as §5
[16] = tested on: Escherichia coli; test: Inhibition of histidine kinase in ofloxacin-resistant Escherichia coli isolate G02 assessed as adjuvant activity for restoration of ofloxacin induced antibacterial activity by measuring ofloxacin MIC at 50 ug/ml by broth microdilution method (reference value: >16 ug/ml); procedure, shortened: as §5
[17] = tested on: Staphylococcus aureus; test: Inhibition of histidine kinase in methicillin-resistant Staphylococcus aureus isolate C1BP13 assessed as adjuvant activity for restoration of cloxacillin induced antibacterial activity by measuring cloxacillin MIC at 50 ug/ml by broth microdilution method (reference value: >8 ug/ml); procedure, shortened: as §5
[18] = tested on: Escherichia coli; test: Inhibition of histidine kinase in amoxicillin-resistant Escherichia coli isolate G28 harboring beta-lactamase assessed as adjuvant activity for restoration of amoxicillin induced bactericidal activity by measuring amoxicillin MBC at 50 ug/ml by broth microdilution method (reference value: >16 ug/ml); procedure, shortened: as §5
[19] = tested on: Escherichia coli; test: Inhibition of histidine kinase in cephalosporin-resistant/ESBL producing Escherichia coli isolate ARS 108 assessed as adjuvant activity for restoration of amoxicillin induced bactericidal activity by measuring amoxicillin MBC at 50 ug/ml by broth microdilution method (reference value: >16 ug/ml); procedure, shortened: as §5
[20] = tested on: Staphylococcus aureus; test: Inhibition of histidine kinase in penicillin G-resistant/penicillinase producing Staphylococcus aureus isolate C1P15 assessed as adjuvant activity for restoration of penicillin G induced bactericidal activity by measuring penicillin G MBC at 50 ug/ml by broth microdilution method (reference value: >8 ug/ml); procedure, shortened: as §5
[21] = tested on: Staphylococcus aureus; test: Inhibition of histidine kinase in methicillin-resistant Staphylococcus aureus isolate C1BP13 assessed as adjuvant activity for restoration of penicillin G induced bactericidal activity by measuring penicillin G MBC at 50 ug/ml by broth microdilution method (reference value: >8 ug/ml); procedure, shortened: as §5

O=[N+]([O-])c1ccc(-c2ccccc2O)s1
inhibition [1]: Active | IC50 [2]: 123 µM | IC50 [3]: > 800 µM | IC50 [4]: ≥ 400 µM | Activity [5]: Active | MIC [6]: 7 µg/mL (≈ 31.6 µM) | MIC [7]: 10 µg/mL (≈ 45.2 µM) | MIC [8]: 10 µg/mL (≈ 45.2 µM) | MIC [9]: 32 µg/mL (≈ 145 µM) | MBC99.99 [10]: 16 µg/mL (≈ 72.3 µM) | MBC99.99 [11]: 32 µg/mL (≈ 145 µM) | Activity [12]: Active | Activity [13]: Active | MIC [14]: 0.03 µg/mL | MIC [15]: 0.03 µg/mL | MIC [16]: < 0.015 µg/mL | MIC [17]: < 0.015 µg/mL | MBC [18]: 8 µg/mL | MBC [19]: > 16 µg/mL | MBC [20]: 2 µg/mL | MBC [21]: 4 µg/mL
